Data set [1] can be described thus: melting temperature; fluorescence melt of hairpins on a sequencing array, two-state fit, raised by 9.35 °C to match UV melts. The settings on record: sodium 0.088 M. In short, it runs like this: (§1)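 Bootstrapped two-state fits yielded melting temperature and folding enthalpy for library hairpins. Cy3 fluorescence, with annealed Cy3 and quencher oligos, was imaged on a sequenced MiSeq flow cell in 50 mM Na-HEPES pH 8.0, 25 mM NaCl in 2.5 °C steps up to 60 °C, and normalised to pre-quench Cy3 and to control constructs. Four replicates were combined by inverse variance, and fitted temperatures were raised by 9.35 °C to match UV melts.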

Data set [2] is described as follows: folding enthalpy; higher = less favourable; fluorescence melt of hairpins on a sequencing array, two-state fit. The settings on record: sodium 0.088 M. A digest of the protocol:
as §1

As for GGACCTCCGAAAGGATCC (((..(((....)))))), in data set [1], the Tm came to 28.7 °C. The folding enthalpy in data set [2] is -13.3 kcal/mol.

Turning to GTGTTTGGAAACAAACAC (((((((....))))))), in data set [1], the Tm was found to be 59.6 °C. The folding enthalpy in data set [2] was -47.9 kcal/mol.

Turning to GACTCCGAAAGGATAGTC ((((((....)))..))), the Tm in data set [1] is 41.5 °C. In data set [2], the folding enthalpy is -22.5 kcal/mol.

In the case of GATCACTTATGTGATC ((((((....)))))), in data set [1], the Tm amounted to 56.7 °C. The folding enthalpy in data set [2] is -37.5 kcal/mol.

Consider CGCGGACCATTCCGCG ((((((....)))))), for which the Tm in data set [1] came out at 65.3 °C. Moreover, in data set [2], the folding enthalpy was -37.3 kcal/mol.

As to GCAAAGCGAAAGCCCTGC (((..((....))..))), the Tm in data set [1] is 28.5 °C. Besides, the folding enthalpy in data set [2] is -10.3 kcal/mol.

As to GATCTACCAATAGATC ((((((....)))))), the Tm in data set [1] came out at 38.1 °C. Moreover, the folding enthalpy in data set [2] was -25.6 kcal/mol.

As for GCATGGCGAAAGCCGAGC ((..(((....)))..)), the Tm in data set [1] was 55.7 °C. The folding enthalpy in data set [2] was -17.1 kcal/mol.

As for GTTTCCGAAAGGAAGAAC ((((((....)))..))), the Tm in data set [1] stood at 30.9 °C. In addition, the folding enthalpy in data set [2] was -11.1 kcal/mol.

Take GTAGGCGAAAGCCTATAC ((((((....)))..))): the Tm in data set [1] was found to be 45.2 °C. Moreover, the folding enthalpy in data set [2] was -9.56 kcal/mol.

GTGCGCGAAAGCGTCCAC ((((((....)))..))): in data set [1], the Tm was 36.4 °C. Besides, in data set [2], the folding enthalpy was -9.9 kcal/mol.

For GAGGACGAAAGTCATCTC ((((((....)))..))), the Tm in data set [1] came to 51.8 °C. In addition, the folding enthalpy in data set [2] was -19.1 kcal/mol.

Turning to GAGCGGACGAAAGTCCTC (((..(((....)))))), in data set [1], the Tm was 29.9 °C. In addition, the folding enthalpy in data set [2] is -8.32 kcal/mol.

In the case of GTTGATCCGAAAGGAAAC (((..(((....)))))), the Tm in data set [1] stood at 27.6 °C. Further, the folding enthalpy in data set [2] is -20.8 kcal/mol.

Consider GATCACACGGGTGATC ((((((....)))))), for which the Tm in data set [1] stood at 57.1 °C. Moreover, the folding enthalpy in data set [2] was -35.5 kcal/mol.

Consider GTGGTGCGAAAGCATCAC (((.(((....))).))), for which the Tm in data set [1] was determined as 67 °C. Also, in data set [2], the folding enthalpy was -30.4 kcal/mol.

As to GCTGAGCGAAAGCGGAGC (((..((....))..))), the Tm in data set [1] was determined as 62.4 °C. Besides, the folding enthalpy in data set [2] was -26.9 kcal/mol.

For the sequence GAAGGCGAAAGCCGTTC ((((((....))).))), the Tm in data set [1] was 43 °C. Moreover, the folding enthalpy in data set [2] was -8.18 kcal/mol.

In the case of GTACGTCGAAAGACATAC (((.(((....))).))), the Tm in data set [1] came out at 38.4 °C. Also, in data set [2], the folding enthalpy was -20.1 kcal/mol.

Consider GCGAGTCATCGC ((((....)))), for which the Tm in data set [1] worked out at 67.8 °C. The folding enthalpy in data set [2] was -24.8 kcal/mol.

As for GGTGCGCGAAAGCGACC (((.(((....)))))), the Tm in data set [1] was 56.7 °C. For the same sequence, the folding enthalpy in data set [2] was -15.3 kcal/mol.

Turning to GAGGTTGGAAACAGTCTC (((..((....))..))), the Tm in data set [1] is 25.6 °C. For the same sequence, in data set [2], the folding enthalpy is -10.1 kcal/mol.

GCGCATGGAAACACGCGC ((((.((....)).)))): the Tm in data set [1] turned out to be 56.1 °C. In addition, the folding enthalpy in data set [2] was -40.4 kcal/mol.

On to GTTAGCCGAAAGGCGAAC (((.(((....))).))), for which the Tm in data set [1] stood at 57.6 °C. Besides, the folding enthalpy in data set [2] is -20.5 kcal/mol.

Take GATCTGACTCAGATC ((((((...)))))): the Tm in data set [1] stood at 46.8 °C. The folding enthalpy in data set [2] was -33.7 kcal/mol.

As for GTTGCGGGAAACCGTGAC ((..(((....)))..)), the Tm in data set [1] worked out at 45.2 °C. The folding enthalpy in data set [2] was -20.2 kcal/mol.

Regarding GTCACTTCGAAAGAAGAC (((..(((....)))))), the Tm in data set [1] stood at 26.7 °C. Moreover, in data set [2], the folding enthalpy is -8.67 kcal/mol.

On to GAGGTGGGAAACCGCCTC ((((.((....)).)))), for which the Tm in data set [1] came to 57.1 °C. Further, the folding enthalpy in data set [2] is -46.9 kcal/mol.

GCTTACGAAAGTATCAGC ((((((....)))..))): the Tm in data set [1] was determined as 33.1 °C. Further, the folding enthalpy in data set [2] is -14.2 kcal/mol.

As to GGCGGTCGAAAGACGGCC (((.(((....))).))), in data set [1], the Tm is 68.2 °C. The folding enthalpy in data set [2] is -34.5 kcal/mol.

For GCCATGCGAAAGCAGGC (((.(((....)))))), the Tm in data set [1] stood at 64.4 °C. For the same sequence, the folding enthalpy in data set [2] is -21.8 kcal/mol.

Consider GAATATGAAAATATTC ((((((....)))))), for which the Tm in data set [1] worked out at 39.8 °C. The folding enthalpy in data set [2] is -24.6 kcal/mol.

Take GATCCCTCTAGGGATC ((((((....)))))): the Tm in data set [1] amounted to 66.6 °C. In addition, the folding enthalpy in data set [2] was -33.9 kcal/mol.

Take GGAAGCGAAAGCTTTCC ((((((....))).))): the Tm in data set [1] was 50.1 °C. Besides, the folding enthalpy in data set [2] is -30.2 kcal/mol.

Turning to GTGGTAGGAAACTGCCAC ((((.((....)).)))), the Tm in data set [1] came to 54.1 °C. In data set [2], the folding enthalpy is -50 kcal/mol.

Take CGGCTCGGAAACGATCCG (((.(((....))).))): the Tm in data set [1] came out at 49.2 °C. In addition, the folding enthalpy in data set [2] was -44.5 kcal/mol.

With GGTTGCGAAAGCAACACC ((((((....)))..))), the Tm in data set [1] worked out at 50 °C. Moreover, the folding enthalpy in data set [2] was -8.28 kcal/mol.

The values above are taken from the array DNA melting data of Ke et al. (doi:10.1101/2024.01.08.574731).
